Rows were chosen to be rich in hits. Some 2% of all compounds tested hit in one or more screens of this group.
Autophagy HCS – autophagy modulation, high-content screen | MEF GFP-LC3 puncta imaging; test concentration mostly 10 µM | calls only at 10 µM (by protocol) | 190,000 compounds, 0.98% hits | AID 463193;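 active = percentage of spot-positive cells more than 3 SD above its plate mean, without a fluorescence outlier flag or 80% toxicity; inconclusive = no clear call, values can overlap the other calls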;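 also: spot-positive cell cutoff set from DMSO-treated cells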
Insulin prom inh – TRM-6 insulin promoter activity inhibition. inhibition, % at 2 µM. 130,000 compounds, 0.9% hits. TRM-6 cells (human fetal islet line), insulin promoter-eGFP reporter, imaging; reporter expression induced with tamoxifen. AID 1273;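 active = inhibition above the mean plus 3 SD, with well images judged a real hit on visual review, cut at about 60% in these data, passing the limit was not always enough; inconclusive = inhibition over the cutoff but images rejected on review; inactive = inhibition not above the cutoff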
Insulin prom up – MIN6 insulin promoter up-regulation; MIN6 insulin promoter-GFP reporter, high-content imaging; active compounds read high; z-score at 5 µM; 190,000 compounds, 0.3% hits;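 active = z-score above 3 at 5 µM with at least 500 cells counted in the well; inconclusive = wells under 500 cells, flagged as cytotoxic or low count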
Dynein cargo inh – blocks dynein driven cargo transport along microtubules | 3617.4 mouse cells, GR-EGFP nuclear translocation imaging; test concentration mostly 20 µM; stimulated with dexamethasone, 1 µM; active compounds read low | 220,000 compounds, 0.47% hits | z-score, hits read low | AID 1381;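 active = plate z-score of nuclear minus cytoplasmic receptor signal below a set negative limit, without overly bright fluorescence or cell loss, cut at about -3.5 in these data, passing the limit was not always enough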;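 also: z-score of nuclear minus cytoplasmic ring GR-EGFP intensity difference per well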
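Buffer or medium: tet-free, stripped-serum medium; reagent: dexamethasone at 1.0 µM final, 30 min; incubation: 48 h induction, 1 h compound, 30 min dex at 37 °C; measured by: formaldehyde fixation, Hoechst nuclear stain, 10x automated fluorescence imaging; read-out: nuclear-to-cytoplasmic GR-EGFP distribution per well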
An asterisk follows results filed as active; i = inactive; ? = inconclusive; nt = no result shown; + = active, no number; ! = a repeat was not active.

SMILES	Autophagy HCS	Insulin prom inh	Insulin prom up	Dynein cargo inh
CCOc1ccccc1C(=O)Nc1ccc(-n2nncc2C(C)(C)C)cc1	i	-63.0	-1.68	0.152
Cc1cccn2cc(-c3ccc(S(=O)(=O)N4CCOCC4)cc3)nc12	i	nt	nt	1.37
CCCc1nc2ccccc2[nH]1	i	80.0*	nt	0.155
COc1ccc(N2CCN(c3ccc(Cl)nn3)CC2)cc1	i	nt	0.13	-0.397
O=[N+]([O-])c1cc(Oc2cccnc2)cc([N+](=O)[O-])c1	+	57.1	0.42	1.65
S=C(Sc1ccc(Cl)cc1)Sc1ccc(Cl)cc1	nt	nt	?	-5.11*
O=C(CSc1ncccn1)Nc1ccc2c(c1)CCC2	nt	nt	-0.19	-0.466
CCN(CC)c1ccc2cc(-c3nnc(-c4ccc(Br)cc4)o3)c(=O)oc2c1	?	-40.0	nt	-5.72*
COc1ccc(Cl)cc1C(=O)NCC(c1ccco1)N1CCCC1 (stereo not drawn)	+	-244.0	-0.29	-0.219
N#Cc1c2c(c(-n3cnc4ccccc43)n3c1nc1ccccc13)CCC2	i	20.0	4.79*	-0.659
CCOC(=O)/C=c1\s/c(=C\c2sccc2C)c(=O)n1CC(=O)NCc1ccc(C)cc1	+	nt	-0.2	-1.01
O=C1N/C(=C/c2ccc(N3CCCC3)cc2)C(=O)N1c1ccccc1	+	-23.7	0.57	1.53
O=C1Nc2c(c(=O)[nH]c(=O)n2-c2ccc(F)cc2)C1(NS(=O)(=O)c1ccccc1)C(F)(F)F (stereo not drawn)	nt	nt	nt	-0.425
COc1cc(OC)cc(C(=O)OCc2cc3ccccc3[nH]c2=O)c1	i	71.4*	1.28	-0.888
CC1CCN(C(=O)CNS(=O)(=O)c2ccc(Br)s2)CC1	i	8.3	3.37*	-0.424
O=C(C1CCN(c2nnc(-n3cccc3)s2)CC1)N1CCOCC1	i	100.0*	-0.46	1.4
Cc1ccc(N(CC(=O)NCCSc2ccccn2)S(=O)(=O)c2ccc(F)cc2)cc1	i	-171.4	nt	-0.953
OC(CNCC(c1ccc(Cl)cc1Cl)c1c[nH]c2ccccc12)c1ccccc1 (stereo not drawn)	i	-314.3	-1.05	1.88
CCC(C)(C(=O)NC1CCCC1)N(C)C(=O)c1ccccn1 (stereo not drawn)	i	26.7	0.31	-0.558
CCN(C)c1ccc(/C=N\n2nnnc2N)cc1	+	-24.7	0.02	-0.932
CN(C)CCC(=O)c1ccc2c(c1)OCO2	i	81.8*	nt	-1.06
N/C(=N\N=C\c1ccc(Br)o1)c1nonc1N	nt	nt	0.22	0.308
COc1cccc(N2CCN(c3ncccn3)CC2)c1	i	nt	3.1*	-0.186
CCc1cccc(C)c1NC(=S)N(CCOC)C(C)c1ccco1 (stereo not drawn)	nt	nt	0.27	0.407
CN1CCN(c2ccc(NC(=O)c3ccc(-c4ccc(Br)cc4)o3)cc2)CC1	+	26.3	1.01	0.987
SMILES	Autophagy HCS	Insulin prom inh	Insulin prom up	Dynein cargo inh
COC(=O)c1sccc1N(C)S(C)(=O)=O	i	11.1	nt	-1.44
Cc1cc(C)c2c(=O)n(CC(=O)Nc3cccc(Cl)c3C)sc2n1	nt	nt	0.62	-1.1
O=C(O)/C=C/c1ccc(S(=O)(=O)N2CCN(CCN3C(=O)C4C5C=CC(C5)C4C3=O)CC2)cc1 (stereo not drawn)	nt	nt	-0.2	-1
CCOC(=O)c1sc(=NC(=O)COc2ccc(Cl)cc2)n(C)c1C	+	nt	-0.78	2.44
O=c1c2cccc3c(N4CCOCC4)ccc(c32)c2nc3ccccc3n12	nt	nt	9.75*	nt
CCSc1nc2ccccc2[nH]1	i	100.0*!	0.23	-1.37
COCCCNC(=O)/C(C#N)=c1\s/c(=C\c2ccccc2OC(F)F)c(=O)n1CCCOC	i	nt	1.47	0.342
CCN(CC)S(=O)(=O)c1ccc2nc(SC)sc2c1	i	78.6*	-0.14	0.783
COc1ccccc1CC(=O)NC1CC(C)(C)NC(C)(C)C1	i	-37.5	3.65*	-0.493
CCOC(=O)N1CCC(N(CCOC)C(=O)Nc2ccc(Cl)c(Cl)c2)CC1	+	nt	-0.28	-0.536
Cc1cc(C)c2nc(N3CCC(C(=O)NCCCN4CC(C)CC(C)C4)CC3)sc2c1 (stereo not drawn)	+	-63.0	-0.31	5.29
CC(=O)Nc1ccc2nc(CN3CCC(CO)(CCc4ccccc4)CC3)ccc2c1	nt	nt	1.83	1.43
CN(C)c1ccc(/C=C/c2cccc[n+]2[O-])cc1	nt	nt	0.21	-0.238
C=CC(O)Cc1c(C)n[nH]c1C (stereo not drawn)	i	76.9*	-0.59	-0.355
O=C(NNS(=O)(=O)c1ccc(Cl)cc1)c1cccc(S(=O)(=O)N2CCOCC2)c1	nt	nt	-0.27	-0.236
C=CCNCc1cccn1-c1sc2c(c1C#N)CCCC2	i	-35.7	-0.44	0.354
CCC(NC(=O)NCc1ccc2c(c1)OCO2)(C(F)(F)F)C(F)(F)F	i	58.8	0.11	-0.0302
COc1ccc(OCc2csc(N)n2)cc1	i	nt	-0.39	-0.697

Assay outcomes (PubChem BioAssay)
